Experimental data from ChEMBL document CHEMBL1123129, “Hypolipidemic activity of indan-1,3-dione derivatives in rodents” (J Med Chem, 1985).
“And” between values parts separate entries of the source, which are not always exact repeats. Equal values may be shown once.

Key:
[1] = biological target: Acetyl-CoA carboxylase 1 (Mus musculus) (UniProt Q5SWU9); assay: In Vivo effect for the hypolipidemic activity on Acetyl-CoA carboxylase in CF1 mice after 16 days administered orally at a dose of 20 mg/kg; type: functional, organism-based; design: dose 20 mg/kg
Outline: (§1)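 CF1 male mice are dosed orally at 10–60 mg/kg per day for 16 days, with 1% CMC as the control vehicle. Liver is homogenized at 10% in 0.25 M sucrose + 0.001 M EDTA, pH 7.2. Enzymes are assayed by literature methods, with Lowry protein. Activity is given as % of control (X ± SD, N = 6), with p from Student's t test.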

[2] = In Vitro evaluation for the CF1 liver enzyme activity on Acyl cholesterol acyltransferase at concentration 50 uM
Outline: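 Liver was taken from CF1 male mice and made into 10% homogenates, which were incubated with test compound at 50, 100 or 200 µM. Each enzyme was assayed by its literature method, and protein was measured by Lowry. N = 6. Activity is expressed as % of untreated control ± SD.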

[3] = biological target: T1, 3-hydroxy-3-methylglutaryl-coenzyme A reductase (Mus musculus) (UniProt Q01237); assay: In Vivo effect for the hypolipidemic activity on HMG-CoA reductase in CF1 mice after 16 days of oral administration at a dose of 40 mg/kg; type: organism-based; design: dose 40 mg/kg; outline: as §1
T1 sequence (whole entry): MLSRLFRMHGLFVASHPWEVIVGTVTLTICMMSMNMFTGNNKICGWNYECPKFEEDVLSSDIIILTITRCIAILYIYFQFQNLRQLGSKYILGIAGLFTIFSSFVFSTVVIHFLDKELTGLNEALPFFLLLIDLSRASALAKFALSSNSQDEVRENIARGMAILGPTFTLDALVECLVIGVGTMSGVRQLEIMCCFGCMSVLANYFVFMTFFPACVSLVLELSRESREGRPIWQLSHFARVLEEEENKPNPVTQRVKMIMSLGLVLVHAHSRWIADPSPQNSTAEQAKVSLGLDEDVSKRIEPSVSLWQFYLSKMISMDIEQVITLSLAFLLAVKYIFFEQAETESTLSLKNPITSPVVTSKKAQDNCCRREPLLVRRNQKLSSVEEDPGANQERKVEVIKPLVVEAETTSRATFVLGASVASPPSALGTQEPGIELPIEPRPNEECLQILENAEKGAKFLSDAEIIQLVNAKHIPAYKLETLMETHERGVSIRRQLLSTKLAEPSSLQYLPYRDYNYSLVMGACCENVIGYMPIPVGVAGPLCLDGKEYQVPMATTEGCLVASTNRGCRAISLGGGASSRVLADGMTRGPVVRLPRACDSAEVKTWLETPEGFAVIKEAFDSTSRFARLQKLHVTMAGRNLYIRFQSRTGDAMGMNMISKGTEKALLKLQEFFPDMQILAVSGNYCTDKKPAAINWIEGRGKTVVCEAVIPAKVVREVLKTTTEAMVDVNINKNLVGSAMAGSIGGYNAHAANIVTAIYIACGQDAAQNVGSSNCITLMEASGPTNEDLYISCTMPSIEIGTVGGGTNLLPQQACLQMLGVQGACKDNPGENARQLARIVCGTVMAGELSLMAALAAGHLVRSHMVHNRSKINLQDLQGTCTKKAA

Mus musculus [4] = assay: Compound was evaluated for the hypolipidemic activity in CF1 male mice at a dose of 40 mg/kg orally for Serum triglyceride at 16th day; type: functional; conditions: route oral
Outline: (§2)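 CF1 male mice received the agent orally in 1% CMC at 10–60 mg/kg per day. Tail-vein blood was taken on days 9 and 16. Serum cholesterol was measured by modified Liebermann–Burchard on duplicate 25-µL samples, and serum triglyceride on day 16 in duplicate 50-µL samples. Values are % of vehicle control, mean ± SD, N = 6; Student's t test.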

Mus musculus [5] = assay: Compound was evaluated for the hypolipidemic activity in CF1 male mice at a dose of 60 mg/kg orally for Serum cholesterol at 16th day; type: functional; conditions: route oral; outline: as §2
Mus musculus [6] = species on record: Mus musculus; assay: In Vitro evaluation for the CF1 liver enzyme activity on Hepatic lipoprotein lipase at concentration 200 uM; type: functional
Outline: (§3)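 Mouse liver enzymes assayed in vitro on 10% homogenates of CF1 male mouse liver, with test drug added at 50–200 μM. Each enzyme follows a published procedure. Protein is measured by Lowry. Activity is given as % of untreated control (X ± SD, N = 6).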

Mus musculus [7] = species on record: Mus musculus; assay: In Vitro evaluation for the CF1 liver enzyme activity on Mitochondrial citrate exchange at concentration 100 uM; type: functional; outline: as §3
Rattus norvegicus [8] = assay: Compound was evaluated for the hypolipidemic activity at 20 mg/kg per day orally for 14 days on protein content in rat VLDL; type: functional; conditions: route oral
Outline: (§4)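 Male Sprague–Dawley rats (~300 g) were dosed orally each day. Blood was drawn from the abdominal vein. Lipoprotein fractions (chylomicron, VLDL, LDL, HDL) were separated by the Hatch–Lees and Havel methods. Each fraction was assayed for cholesterol, triglyceride (enzymatic kit), neutral lipids, phospholipids and Lowry protein. Values are % of 1% CMC vehicle control, N = 6.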

Rattus norvegicus [9] = assay: Compound was evaluated for the hypolipidemic activity at 20 mg/kg per day orally for 14 days on protein content in rat lipoprotein chylomicron; type: functional; conditions: route oral; outline: as §4
Rattus norvegicus [10] = assay: Compound was evaluated for the hypolipidemic activity at 20 mg/kg per day orally for 14 days against neutral lipids in rat lipoprotein chylomicron; type: functional; conditions: route oral; outline: as §4
Rattus norvegicus [11] = assay: Compound was evaluated for the hypolipidemic activity at 20 mg/kg per day orally for 14 days on cholesterol content in rat liver; type: functional; conditions: route oral
Outline: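 Male Sprague–Dawley rats were dosed orally for 14 days. Liver, small intestine and a 24-h fecal collection were lipid-extracted. Extracts were assayed for cholesterol (modified Liebermann–Burchard), triglyceride (enzymatic kit), neutral lipids, phospholipids and protein. Values are % of 1% CMC vehicle control, mean ± SD, N = 6.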

Rattus norvegicus [12] = assay: Compound was evaluated for the hypolipidemic activity in Sprague-Dawley rats at a dose of 20 mg/kg orally for Serum cholesterol at 9th day; type: functional; conditions: route oral
Outline: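 Sprague–Dawley male rats (~350 g) received 20 mg/kg per day orally, with 1% CMC as the vehicle control; N = 6. Tail-vein blood was taken between 8:00 and 9:30 a.m. on days 9 and 16 and spun for 3 min to obtain serum. Cholesterol was measured by a modified Liebermann–Burchard reaction and triglyceride by kit. Values are % control ± SD; significance by Student's t test.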

Rattus norvegicus [13] = assay: Compound was evaluated for the hypolipidemic activity at 20 mg/kg per day orally for 14 days on phospholipids content in rat HDL; type: functional; conditions: route oral; outline: as §4

Control [1]: 107% | Control [2]: 94% | Control [3]: 114%
Compound: COc1ccc(C2C(=O)c3ccccc3C2=O)cc1 [ANISINDIONE]
Control (Mus musculus [4]): 73% | Control (Mus musculus [5]): 62% | Control (Mus musculus [6]): 93% | Control (Mus musculus [7]): 38% | Control (Rattus norvegicus [8]): 106% | Control (Rattus norvegicus [9]): 118% | Control (Rattus norvegicus [10]): 99% | Control (Rattus norvegicus [11]): 69% and 84% | Control (Rattus norvegicus [12]): 74% | Control (Rattus norvegicus [13]): 87%
